For 20 molecules, MIC, inhibition in vivo and Activity results are on record in ChEMBL document CHEMBL1155199, “Synthesis of 6-aminomethyl derivatives of benzopyran-4-one with dual biological properties: anti-inflammatory-analgesic and antimicrobial” (Eur J Med Chem, 2009).

The test system of one series is Staphylococcus aureus. Put plainly: Antibacterial activity against Staphylococcus aureus ATCC 29737 by turbidity method. The format is functional.
Another series deals with Escherichia coli. Put plainly: Antibacterial activity against Escherichia coli ATCC 8739 by turbidity method. The format is functional.
The next series concerns Penicillium citrinum. Kind of series: Antifungal activity against Penicillium citrinum NCIM 768. In kind it is functional. In short, it runs like this: (§1)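 Antifungal screen against R. oryza NRRL-21498 and P. citrum NCIM-768 with fluconazole as reference. Compounds that inhibited growth of one or more organisms were taken forward to MIC determination, reported in µg/mL.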

Series [1] deals with Rattus norvegicus. Kind of series: Antiinflammatory activity in Wistar albino rat assessed as inhibition of carrageenan-induced paw edema at 20 mg/kg, po administered 30 mins before carrageenan challenge measured after 2 hrs relative to ibuprofen. In kind it is functional. In short, it runs like this: (§2)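 Wistar albino rats (180–200 g), either sex, randomized into groups of six. Dosed 20 mg/kg p.o.; controls received 0.5% CMC. 30 min later, 0.1 mL 0.1% carrageenan in sterile 0.9% NaCl injected subplantar into the right hind paw. Paw volume read by plethysmometer at 2 and 3 h. Expressed as % inhibition, mean ± SEM, ANOVA with post hoc test.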
On the technique in general: In the carrageenan paw model, swelling and tenderness develop within hours.

Series [2] deals with Rattus norvegicus. Put plainly: Antiinflammatory activity in Wistar albino rat assessed as inhibition of carrageenan-induced paw edema at 20 mg/kg, po administered 30 mins before carrageenan challenge measured after 3 hrs relative to ibuprofen. The format is functional. In short, it runs like this: as §2
The next series relates to Rhizopus arrhizus. Kind of series: Antifungal activity against Rhizopus oryzae NRRL 21498. The format is functional. The procedure, abridged:
as §1

In series [3] the test system is Rattus norvegicus. Put plainly: Effect on lipid peroxidation in Albino rat gastric mucosa assessed as malondialdehyde level per mg of protein at 60 mg/kg, po after 17 hrs relative to ibuprofen. The format is ADME, organism-based. Details: dose 60 mg/kg, route oral. Conditions: in vivo. The procedure, abridged:
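Lipid peroxidation measured by the Ohkawa thiobarbituric acid–MDA colorimetric method. Tubes were heated 30 min at 80 °C in a shaking water bath, chilled 10 min in ice water, and centrifuged at 3000 rpm for 15 min. Supernatant absorbance was read at 540 nm against a blank. Results are nmol MDA/mg protein, mean ± S.E.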

Another series has as its system Mus musculus. Put plainly: Analgesic activity in Swiss albino mouse assessed as protection against acetic acid-induced writhing at 20 mg/kg, po administered 1 hr before acetic acid challenge measured for 5 to 15 mins. In kind it is functional. In short, it runs like this: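 Swiss albino mice (25–30 g), either sex, groups of six, habituated individually 30 min in test cage. Test agents 20 mg/kg suspended in 1.0% CMC given orally; controls received CMC only. 1 h later, 0.10 mL 1% aqueous acetic acid injected i.p. to induce writhing. Data are mean ± S.E., one-way ANOVA with post hoc test.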
On the technique in general: An intraperitoneal irritant provokes the stretching counted in writhing tests.

Series [4] concerns Rattus norvegicus. Put plainly: Gastrointestinal toxicity in Albino rat assessed as severity index at 60 mg/kg, po after 17 hrs relative to control. The format is organism-based. Details: dose 60 mg/kg, route oral. Conditions: in vivo. The procedure, abridged: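 Rats fasted 24 h (water allowed), then dosed orally at 60 mg/kg as a suspension in 1% methyl cellulose; controls received vehicle alone. Normal diet for 17 h after dosing. Stomach mucosa examined under a magnifying glass and scored: 0.5 redness, 1.0 spot ulcers, 1.5 haemorrhagic streaks, 2.0 ulcers >3 but <5, 3.0 ulcers >5. Severity index is the group mean score minus the control mean. Data are mean ± S.E.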

In brackets after ≈: the same amount, converted by molar mass.

Consider `COc1ccc(-c2cc(=O)c3cc(CNc4ccc(C)cc4)ccc3o2)cc1`, for which the MIC in the series with Staphylococcus aureus was 50 µg/mL (≈ 135 µM); with Escherichia coli it was 50 µg/mL (≈ 135 µM); in the series with Penicillium citrinum, more than 100 µg/mL; in the series with Rhizopus arrhizus it was 50 µg/mL (≈ 135 µM). The inhibition in vivo at 20 mg/kg in the series on Rattus norvegicus [1] was 18.7%; with Rattus norvegicus [2] it was 51%.

For `O=c1cc(-c2ccccc2Cl)oc2ccc(CN3CCOCC3)cc12`, the Activity with Rattus norvegicus [3] worked out at 0.352 nmol; in the series on Mus musculus, 54.81%; in the series with Rattus norvegicus [4], 0.1. The MIC in the series with Staphylococcus aureus is 50 µg/mL (≈ 141 µM); in the series with Escherichia coli it was more than 100 µg/mL; in the series on Penicillium citrinum, 25 µg/mL (≈ 70.3 µM); with Rhizopus arrhizus it was 25 µg/mL (≈ 70.3 µM). For the same molecule, the values for the inhibition in vivo at 20 mg/kg in the series with Rattus norvegicus [1] and in the series with Rattus norvegicus [2] were 64.4% and 82.5%, respectively.

As to `COc1ccc(-c2cc(=O)c3cc(CN4CCNCC4)ccc3o2)cc1`, the values for the Activity with Rattus norvegicus [3], in the series on Mus musculus and in the series with Rattus norvegicus [4] were 0.599 nmol, 40.36% and 0.4, respectively. Besides, the MIC was 50 µg/mL (≈ 143 µM) with Staphylococcus aureus, 50 µg/mL (≈ 143 µM) in the series on Escherichia coli, more than 100 µg/mL against Penicillium citrinum and 50 µg/mL (≈ 143 µM) with Rhizopus arrhizus. In addition, the results for the inhibition in vivo at 20 mg/kg with Rattus norvegicus [1] and in the series with Rattus norvegicus [2] were 39.5% and 68.9%, respectively.

On to `CCn1cc(C(=O)O)c(=O)c2cc(F)c(N3CCNCC3)cc21` [NORFLOXACIN], for which the MIC in the series with Staphylococcus aureus and with Escherichia coli was 6.25 µg/mL (≈ 19.6 µM) throughout.

For `O=c1cc(-c2ccccc2Cl)oc2ccc(CN3CCNCC3)cc12`, the Activity in the series with Rattus norvegicus [3] is listed as 0.403 nmol; in the series on Mus musculus it was 48.39%; with Rattus norvegicus [4] it was 0.3. The MIC against Staphylococcus aureus is more than 100 µg/mL; against Escherichia coli, more than 100 µg/mL; with Penicillium citrinum, 50 µg/mL (≈ 141 µM); in the series with Rhizopus arrhizus, 50 µg/mL (≈ 141 µM). The inhibition in vivo at 20 mg/kg is 56% in the series with Rattus norvegicus [1] and 73.9% in the series on Rattus norvegicus [2].

Regarding `CN(C)Cc1ccc2oc(-c3ccccc3Cl)cc(=O)c2c1`, the MIC in the series with Staphylococcus aureus was more than 100 µg/mL; against Escherichia coli, 50 µg/mL (≈ 159 µM); against Penicillium citrinum, more than 100 µg/mL; in the series with Rhizopus arrhizus it was more than 100 µg/mL. In addition, the inhibition in vivo at 20 mg/kg was found to be 36.2% in the series with Rattus norvegicus [1] and 54.3% with Rattus norvegicus [2].

For the molecule `COc1ccc(-c2cc(=O)c3cc(CCl)ccc3o2)cc1`, the MIC in the series with Staphylococcus aureus was 10 µg/mL (≈ 33.3 µM); against Escherichia coli it was 50 µg/mL (≈ 166 µM); with Penicillium citrinum it was more than 100 µg/mL; against Rhizopus arrhizus it was 10 µg/mL (≈ 33.3 µM). Moreover, the inhibition in vivo at 20 mg/kg was 32.2% in the series with Rattus norvegicus [1] and 38.7% with Rattus norvegicus [2].

As for `Cc1ccc(NCc2ccc3oc(-c4ccccc4Cl)cc(=O)c3c2)cc1`, the MIC is more than 100 µg/mL against Staphylococcus aureus, more than 100 µg/mL in the series with Escherichia coli, more than 100 µg/mL with Penicillium citrinum and 50 µg/mL (≈ 133 µM) against Rhizopus arrhizus. The inhibition in vivo at 20 mg/kg in the series on Rattus norvegicus [1] was found to be 19.8%; with Rattus norvegicus [2] it was 52.7%.

As to `COc1ccc(-c2cc(=O)c3cc(CN4CCNCC4)ccc3o2)cc1OC`, the Activity in the series on Rattus norvegicus [3] came out at 0.525 nmol; with Mus musculus, 45.38%; in the series with Rattus norvegicus [4] it was 0.4. Also, the MIC with Staphylococcus aureus stood at 25 µg/mL (≈ 65.7 µM); in the series with Escherichia coli it was 10 µg/mL (≈ 26.3 µM); against Penicillium citrinum it was 50 µg/mL (≈ 131 µM); in the series with Rhizopus arrhizus, 25 µg/mL (≈ 65.7 µM). Also, the inhibition in vivo at 20 mg/kg with Rattus norvegicus [1] was 54%; in the series with Rattus norvegicus [2], 72.2%.

For the molecule `COc1ccc(-c2cc(=O)c3cc(CCl)ccc3o2)cc1OC`, the MIC is 10 µg/mL (≈ 30.2 µM) in the series on Staphylococcus aureus, 50 µg/mL (≈ 151 µM) in the series with Escherichia coli, more than 100 µg/mL with Penicillium citrinum and 10 µg/mL (≈ 30.2 µM) in the series with Rhizopus arrhizus. Moreover, the inhibition in vivo at 20 mg/kg with Rattus norvegicus [1] was 33.3%; with Rattus norvegicus [2] it was 49.4%.

As for `COc1ccc(-c2cc(=O)c3cc(CNc4ccc(S(N)(=O)=O)cc4)ccc3o2)cc1`, the MIC with Staphylococcus aureus came to 25 µg/mL (≈ 57.3 µM); against Escherichia coli, 50 µg/mL (≈ 115 µM); in the series on Penicillium citrinum it was 25 µg/mL (≈ 57.3 µM); in the series on Rhizopus arrhizus, 10 µg/mL (≈ 22.9 µM). For the same molecule, the inhibition in vivo at 20 mg/kg with Rattus norvegicus [1] was 25.3%; in the series with Rattus norvegicus [2], 60.5%.

With `CC(C)Cc1ccc(C(C)C(=O)O)cc1` (stereo unspecified) [IBUPROFEN], the Activity in the series on Mus musculus is listed as 65.06%; in the series with Rattus norvegicus [4], 0.9.

Take `COc1ccc(-c2cc(=O)c3cc(CN(C)C)ccc3o2)cc1`: the MIC came to 50 µg/mL (≈ 162 µM) against Staphylococcus aureus, 50 µg/mL (≈ 162 µM) with Escherichia coli, 50 µg/mL (≈ 162 µM) against Penicillium citrinum and 10 µg/mL (≈ 32.3 µM) with Rhizopus arrhizus. Also, the inhibition in vivo at 20 mg/kg in the series with Rattus norvegicus [1] was determined as 36%; with Rattus norvegicus [2] it was 53.1%.

For `NS(=O)(=O)c1ccc(NCc2ccc3oc(-c4ccccc4Cl)cc(=O)c3c2)cc1`, the MIC is 50 µg/mL (≈ 113 µM) against Staphylococcus aureus, 50 µg/mL (≈ 113 µM) against Escherichia coli, 25 µg/mL (≈ 56.7 µM) in the series on Penicillium citrinum and more than 100 µg/mL with Rhizopus arrhizus. The inhibition in vivo at 20 mg/kg in the series with Rattus norvegicus [1] turned out to be 32.2%; in the series with Rattus norvegicus [2] it was 58.2%.

Take `COc1ccc(-c2cc(=O)c3cc(CN4CCOCC4)ccc3o2)cc1OC`: the figures for the Activity in the series on Rattus norvegicus [3], in the series with Mus musculus and with Rattus norvegicus [4] were 0.331 nmol, 53.61% and 0.1, respectively. For the same molecule, the MIC against Staphylococcus aureus, against Escherichia coli, against Penicillium citrinum and against Rhizopus arrhizus was 10 µg/mL (≈ 26.2 µM) each time. Moreover, the figures for the inhibition in vivo at 20 mg/kg in the series with Rattus norvegicus [1] and with Rattus norvegicus [2] were 61.8% and 80.9%, respectively.

As for `COc1ccc(-c2cc(=O)c3cc(CNc4ccc(S(N)(=O)=O)cc4)ccc3o2)cc1OC`, the MIC against Staphylococcus aureus turned out to be 25 µg/mL (≈ 53.6 µM); against Escherichia coli, 10 µg/mL (≈ 21.4 µM); in the series with Penicillium citrinum, 10 µg/mL (≈ 21.4 µM); in the series with Rhizopus arrhizus, 10 µg/mL (≈ 21.4 µM). Moreover, the inhibition in vivo at 20 mg/kg in the series on Rattus norvegicus [1] was found to be 27.1%; with Rattus norvegicus [2], 60.5%.

For `COc1ccc(-c2cc(=O)c3cc(CNc4ccc(C)cc4)ccc3o2)cc1OC`, the MIC against Staphylococcus aureus amounted to 25 µg/mL (≈ 62.3 µM); with Escherichia coli it was 50 µg/mL (≈ 125 µM); in the series with Penicillium citrinum, 25 µg/mL (≈ 62.3 µM); in the series with Rhizopus arrhizus, 25 µg/mL (≈ 62.3 µM). Further, the inhibition in vivo at 20 mg/kg is 18.7% in the series on Rattus norvegicus [1] and 50.8% in the series with Rattus norvegicus [2].

Turning to `COc1ccc(-c2cc(=O)c3cc(CN(C)C)ccc3o2)cc1OC`, the MIC amounted to 25 µg/mL (≈ 73.7 µM) against Staphylococcus aureus, 25 µg/mL (≈ 73.7 µM) in the series on Escherichia coli, 50 µg/mL (≈ 147 µM) in the series with Penicillium citrinum and 10 µg/mL (≈ 29.5 µM) against Rhizopus arrhizus. The inhibition in vivo at 20 mg/kg with Rattus norvegicus [1] turned out to be 29.8%; with Rattus norvegicus [2] it was 51%.

In the case of `OC(Cn1cncn1)(Cn1cncn1)c1ccc(F)cc1F` [FLUCONAZOLE], the minimum inhibitory concentration (MIC) against Penicillium citrinum and against Rhizopus arrhizus was 6.25 µg/mL (≈ 20.4 µM) in each case.

On to `COc1ccc(-c2cc(=O)c3cc(CN4CCOCC4)ccc3o2)cc1`, for which the figures for the Activity in the series with Rattus norvegicus [3], in the series on Mus musculus and in the series on Rattus norvegicus [4] were 0.526 nmol, 50.8% and 0.2, respectively. The MIC against Staphylococcus aureus, against Escherichia coli, against Penicillium citrinum and against Rhizopus arrhizus was 10 µg/mL (≈ 28.5 µM) in each case. Moreover, the inhibition in vivo at 20 mg/kg came out at 62.7% in the series with Rattus norvegicus [1] and 75.3% in the series with Rattus norvegicus [2].

In general, MIC refers to the lowest concentration found to suppress growth. Low values mean greater potency, high ones weaker potency. In general, inhibition in vivo refers to the percentage by which the read-out fell short of the control.
